In article PMC5582369 (British Journal of Clinical Pharmacology, 2017):
Each block holds one compound with its values, some of them ahead of it.

Columns and labels:
Na+/H+ exchange = details: healthy volunteers, cited from earlier work
[1] = Cefadroxil plasma pharmacokinetics, phase 1 two-period crossover study; format: in vivo, healthy volunteers (human)
PepT1 = details: in vitro; cited from earlier work
NHE3 = biological target: T1, NHE3 (Homo sapiens, UniProt P48764); assay: Stool frequency and consistency; format: in vivo, healthy volunteers (human); details: mean ± SD over overall tenapanor 15 mg b.i.d. dosing period; day –1: 3.7 ± 1.0
T1 sequence (P48764 26-834): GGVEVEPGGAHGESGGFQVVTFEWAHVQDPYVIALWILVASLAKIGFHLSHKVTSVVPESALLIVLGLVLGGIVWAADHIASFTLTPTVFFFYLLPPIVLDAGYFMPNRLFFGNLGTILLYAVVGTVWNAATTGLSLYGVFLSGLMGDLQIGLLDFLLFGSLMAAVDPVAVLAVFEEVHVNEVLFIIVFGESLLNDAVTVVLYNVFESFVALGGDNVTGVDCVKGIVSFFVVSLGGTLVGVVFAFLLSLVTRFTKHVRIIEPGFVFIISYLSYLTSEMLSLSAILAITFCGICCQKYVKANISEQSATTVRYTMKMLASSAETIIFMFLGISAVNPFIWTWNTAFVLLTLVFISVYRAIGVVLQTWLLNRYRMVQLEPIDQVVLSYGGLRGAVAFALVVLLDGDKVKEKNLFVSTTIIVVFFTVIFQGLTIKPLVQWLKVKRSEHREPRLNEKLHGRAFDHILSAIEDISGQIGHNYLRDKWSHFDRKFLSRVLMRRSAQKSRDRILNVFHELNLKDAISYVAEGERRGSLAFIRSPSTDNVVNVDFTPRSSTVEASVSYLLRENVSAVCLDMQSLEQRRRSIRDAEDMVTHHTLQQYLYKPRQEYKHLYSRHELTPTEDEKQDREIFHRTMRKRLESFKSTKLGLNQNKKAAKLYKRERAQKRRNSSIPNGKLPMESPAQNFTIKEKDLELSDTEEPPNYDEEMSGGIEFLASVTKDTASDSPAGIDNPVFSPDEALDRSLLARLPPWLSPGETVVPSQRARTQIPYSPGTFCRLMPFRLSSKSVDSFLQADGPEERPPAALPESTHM

[2] = Tenapanor plasma concentration; format: in vivo, healthy volunteers (human); details: tenapanor 15 mg b.i.d., day 5
Summary of the method: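 Blood was drawn predose and 1, 2 and 4 h after the day-5 morning dose of the test compound (15 mg twice daily from day 1). Plasma was extracted liquid–liquid with a deuterated internal standard, evaporated under nitrogen and reconstituted. Analysis was by LC-MS/MS, validated over 0.500–100 ng ml–1, with a lower limit of quantitation of 0.5 ng ml–1.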

[3] = Safety and tolerability assessments; format: in vivo, healthy volunteers (human)
Summary of the method: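 Healthy adults (18–50 y, BMI 18–30 kg m–2, 50–100 kg) got the oral test compound 15 mg twice daily for 4 days, then a single 15 mg dose with a 500 mg probe cephalosporin on day 5, 5–10 min before standardized meals. Adverse events were monitored from screening to follow-up, 7–10 days after the last dose. Vital signs, ECGs, physical exams and clinical labs were also collected.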

[4] = whole study, all AEs occurred in the tenapanor treatment period

SMILES: N=C(N)NC(=O)c1nc(Cl)c(N)nc1N [Amiloride]
- Effect on gastrointestinal uptake of amoxicillin (Na+/H+ exchange): decrease the gastrointestinal uptake
- Effect on amoxicillin absorption in the gut (Na+/H+ exchange; jejunal perfusion with amiloride and amoxicillin): did not affect amoxicillin absorption

- t½ (apparent terminal half-life) of cefadroxil ([1]; cefadroxil 500 mg alone, geometric mean (GCV, %), n = 28): 2.0 (11.1) h
- Tmax ([1]; human, plasma, oral, 500 mg): 1.5 h
SMILES: CC1=C(C(=O)O)N2C(=O)[C@@H](NC(=O)[C@H](N)c3ccc(O)cc3)[C@H]2SC1 [Cefadroxil]
- Affinity for PepT1 (PepT1): moderate affinity

- BSFS score (stool consistency) (NHE3): 5.4 ± 1.2
- Detection of tenapanor in plasma [2]: not detected in plasma
SMILES: CN1Cc2c(Cl)cc(Cl)cc2[C@H](c2cccc(S(=O)(=O)NCCOCCOCCNC(=O)NCCCCNC(=O)NCCOCCOCCNS(=O)(=O)c3cccc([C@@H]4CN(C)Cc5c(Cl)cc(Cl)cc54)c3)c2)C1 [Tenapanor]
- Serious AEs or discontinuations due to AEs ([3]; during the study, 28 volunteers): No serious AEs or discontinuations due to AEs
- Tolerability ([3]; tenapanor 15 mg b.i.d., 28 volunteers): generally well tolerated
- Abdominal distension (n volunteers) [3, 4]: 4
- Abdominal pain (n volunteers) [3, 4]: 4
- Abnormal gastrointestinal sounds (n volunteers) [3, 4]: 3
- Diarrhoea (n volunteers) [3, 4]: 2
- Flatulence (n volunteers) [3, 4]: 2
